From publication PMC11044220 (ACS Omega, 2024)

Experiments:
[1] = tested on: HepG2 liver cancer cell line; details: read-out: IC50 (μM) HepG2, MTT assay, mean of three independent replicates ± SE
HepG2 cells [2] = experiment: Cell cycle analysis by flow cytometry; format: cell-based, human; details: for percentage of cells at the G1 phase: IC50 concentration (4.23 μM), control 50.7%
Outline: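 HepG2 cells were treated for 48 h with 4.23 μM test compound, alongside untreated controls. DNA content was analysed by FACS to give the percentage of cells in G1, S and G2/M. The pre-G1 fraction was scored as the apoptotic (DNA-fragmented) population. Fold changes were expressed relative to the untreated control.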

EGFR-TK = EGFR-TK (Homo sapiens, UniProt P00533); experiment: EGFR-TK enzyme assay; format: biochemical
Sequence of EGFR-TK (P00533 25-1210): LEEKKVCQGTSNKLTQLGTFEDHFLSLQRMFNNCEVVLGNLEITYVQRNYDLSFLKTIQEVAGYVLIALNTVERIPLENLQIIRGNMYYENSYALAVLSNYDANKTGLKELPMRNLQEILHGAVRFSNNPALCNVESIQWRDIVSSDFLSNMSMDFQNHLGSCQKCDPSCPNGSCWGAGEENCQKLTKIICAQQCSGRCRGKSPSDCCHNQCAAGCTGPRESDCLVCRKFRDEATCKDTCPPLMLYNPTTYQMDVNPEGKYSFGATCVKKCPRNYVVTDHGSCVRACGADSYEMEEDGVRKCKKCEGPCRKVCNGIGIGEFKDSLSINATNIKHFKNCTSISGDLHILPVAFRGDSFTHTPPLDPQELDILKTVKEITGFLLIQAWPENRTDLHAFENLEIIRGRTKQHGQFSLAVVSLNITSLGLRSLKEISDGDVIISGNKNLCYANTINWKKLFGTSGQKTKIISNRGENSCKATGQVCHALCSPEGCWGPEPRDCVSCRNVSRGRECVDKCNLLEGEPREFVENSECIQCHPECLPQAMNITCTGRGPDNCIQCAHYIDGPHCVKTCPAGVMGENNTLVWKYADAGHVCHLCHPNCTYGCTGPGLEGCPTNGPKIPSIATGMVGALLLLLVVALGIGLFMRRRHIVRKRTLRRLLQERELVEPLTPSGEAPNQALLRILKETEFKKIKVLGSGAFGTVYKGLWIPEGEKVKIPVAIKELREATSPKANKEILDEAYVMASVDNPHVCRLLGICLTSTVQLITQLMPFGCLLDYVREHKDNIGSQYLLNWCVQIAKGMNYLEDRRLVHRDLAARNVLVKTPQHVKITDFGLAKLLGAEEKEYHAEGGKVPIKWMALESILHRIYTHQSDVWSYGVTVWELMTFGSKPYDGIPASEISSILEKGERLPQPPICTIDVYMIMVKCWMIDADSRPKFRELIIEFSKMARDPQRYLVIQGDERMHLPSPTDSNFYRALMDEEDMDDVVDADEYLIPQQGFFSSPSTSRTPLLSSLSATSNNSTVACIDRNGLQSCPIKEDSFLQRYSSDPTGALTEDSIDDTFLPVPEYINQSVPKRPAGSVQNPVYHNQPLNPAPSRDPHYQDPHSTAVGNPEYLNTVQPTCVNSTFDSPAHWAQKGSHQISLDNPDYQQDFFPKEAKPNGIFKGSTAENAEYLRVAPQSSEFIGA

Bax = experiment: qRT-PCR for apoptotic markers: Bax; format: cell-based
HepG2 cells [3] = experiment: Mitochondrial membrane potential; format: cell-based, human; details: HepG2, 48 h, 4.23 μM (IC50 concentration)
Outline: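 Whole HepG2 cells were incubated with 4.23 μM test compound for 48 h, then labelled with a green fluorescent mitochondrial dye. The percentage of cells with depolarised mitochondrial membranes was measured and expressed as fold relative to untreated HepG2 cells.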

HepG2 cells [4] = experiment: Annexin V-FITC/PI dual staining apoptosis assay; format: cell-based, human
Bcl2 = experiment: qRT-PCR for apoptotic markers: Bcl2; format: cell-based
p53 = experiment: qRT-PCR for apoptotic markers: p53; format: cell-based

IC50 [1]	IC50 (EGFR-TK)	Structure (SMILES)	percentage of cells at the G1 phase (HepG2 cells [2]; HepG2, 48 h)	Bax level, fold change compared with no treatment control (Bax)	decrease of MMP level, fold compared with untreated control HepG2 (HepG2 cells [3])	cells at the pre-G1 phase (HepG2 cells [2]; HepG2, 48 h, IC50 concentration, control 2.5%)	cell cycle arrest at the G1 phase, fold compared to untreated HepG2 control (HepG2 cells [2]; HepG2, IC50 concentration)	total apoptotic cells (early and late apoptosis and necrosis) (HepG2 cells [4]; HepG2, 48 h, IC50 concentration (4.23 μM), control 2.5%)	ratio of both early and late apoptosis (HepG2 cells [4]; HepG2, IC50 concentration, control 0.7%)	Bcl2 level, fold change (Bcl2)	p53 level, fold change compared with no treatment control (p53)
5.89 ± 0.19 µM		O=C1NN(c2ccccc2)C(c2ccccc2)=N/C1=C\c1ccc(F)cc1 [compound 7, (Z)-5-(4-Fluorobenzylidene)-2,3-diphenyl-1,2-dihydro-1,2,4-triazin-6(5H)-one]									
		O=C(NN=C(c1ccccc1)c1ccccc1)/C(=C/c1ccc(F)cc1)NC(=O)c1ccccc1 [compound 5, (Z)-N-(3-(2-(Diphenylmethylene)hydrazinyl)-1-(4-fluorophenyl)-3-oxoprop-1-en-2-yl)benzamide]	64.2%								
	0.13 µM	O=C1/C(=C/c2ccc(F)cc2)N=C(c2ccccc2)N1c1ccc(S(=O)(=O)Nc2ncccn2)cc1 [compound 6, (Z)-4-(4-(4-Fluorobenzylidene)-5-oxo-2-phenyl-4,5-dihydro-1H-imidazol-1-yl)-N-(pyrimidin-2-yl)benzenesulfonamide]	64.2%	3.7 fold	2.84 fold	55.5%	1.28 fold	55.5%	44.8%	0.38 fold	4.7 fold
